KCC2 mod: KCC2 cotransporter modulators, thallium flux, primary screen, cell-based, HEK293 KCC2, FluoZin-2 fluorescence, MLSMR. Solute carrier family 12 member 5 (Homo sapiens), Q9H2X9. KCC2 cells, thallium flux FluoZin-2 fluorescence. B-score of Tl+ flux slope (higher = more flux/activation; lower = inhibition) at 10 µM. 190,000 compounds, 2.2% hits;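 active = thallium flux slope and its plate-corrected score both differing from the plate sample mean at a set confidence after two filtering rounds, in either direction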;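 also: slope of fluorescence scaled to starting intensity during 10 to 20 s after thallium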
Target sequence (Q9H2X9 whole entry, looked up): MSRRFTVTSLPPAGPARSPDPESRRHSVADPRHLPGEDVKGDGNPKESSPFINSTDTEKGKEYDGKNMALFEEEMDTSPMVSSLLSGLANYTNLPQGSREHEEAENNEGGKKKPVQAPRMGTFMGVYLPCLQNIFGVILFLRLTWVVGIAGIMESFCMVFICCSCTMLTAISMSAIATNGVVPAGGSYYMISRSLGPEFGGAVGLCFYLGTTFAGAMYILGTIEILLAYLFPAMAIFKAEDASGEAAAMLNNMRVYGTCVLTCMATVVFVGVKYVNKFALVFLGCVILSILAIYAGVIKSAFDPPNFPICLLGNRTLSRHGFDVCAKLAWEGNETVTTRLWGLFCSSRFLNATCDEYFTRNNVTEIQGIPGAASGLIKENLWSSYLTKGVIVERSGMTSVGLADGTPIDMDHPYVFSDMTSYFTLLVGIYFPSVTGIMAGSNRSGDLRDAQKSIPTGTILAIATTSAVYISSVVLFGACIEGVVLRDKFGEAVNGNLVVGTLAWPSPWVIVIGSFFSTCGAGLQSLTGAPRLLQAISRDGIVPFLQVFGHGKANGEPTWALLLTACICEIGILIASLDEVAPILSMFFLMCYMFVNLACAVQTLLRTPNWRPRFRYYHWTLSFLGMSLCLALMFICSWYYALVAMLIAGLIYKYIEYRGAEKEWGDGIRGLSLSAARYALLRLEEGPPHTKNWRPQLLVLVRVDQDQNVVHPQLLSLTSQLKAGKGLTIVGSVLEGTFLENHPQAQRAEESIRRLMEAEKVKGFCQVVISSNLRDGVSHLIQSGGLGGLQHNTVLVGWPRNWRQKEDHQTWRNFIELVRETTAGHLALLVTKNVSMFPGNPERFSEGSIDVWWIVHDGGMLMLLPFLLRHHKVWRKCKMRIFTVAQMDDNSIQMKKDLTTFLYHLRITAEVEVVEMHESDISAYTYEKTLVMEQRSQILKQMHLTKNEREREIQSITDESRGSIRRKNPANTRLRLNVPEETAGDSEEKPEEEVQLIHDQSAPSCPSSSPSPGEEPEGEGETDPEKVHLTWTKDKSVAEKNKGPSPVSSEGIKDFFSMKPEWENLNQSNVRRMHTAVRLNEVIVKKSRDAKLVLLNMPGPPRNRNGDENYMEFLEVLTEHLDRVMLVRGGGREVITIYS
KCNQ1 act: potentiators or activators of KCNQ1 channel, primary screen, cell-based, thallium flux, high-throughput; Potassium voltage-gated channel subfamily KQT member 1 (Homo sapiens), P51787; CHO-K1 KCNQ1, thallium flux FluxOR fluorescence; active compounds read high; B-score at 10 µM; 310,000 compounds, 0.35% hits;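 active = fluorescence ratio B-score, a plate-corrected score, at least three library SD, with initial intensity B-score within 5 SD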
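assay system = CHO-K1 cells stably expressing KCNQ1 | medium = assay buffer, equal DMSO in all wells | timing = 37 °C overnight plating, 90-min dark dye load, 20-min compound pretreatment | measured by = kinetic FluxOR thallium fluorescence, 10-s 1-Hz baseline, 110-s post-stimulus read | measure = fluorescence change relative to baseline, converted to B score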
KCNK3 inh: human KCNK3 channel inhibitors, primary screen, CHO cells, FluxOR thallium flux, B-score | FluxOR fluorescence; active compounds read low | 340,000 compounds, 0.84% hits | B-score at 10 µM;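 active = B-score under library mean minus 4 SD, starting fluorescence ratio at most library mean plus 5 SD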;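 also: more negative B-score means stronger inhibition of thallium flux through KCNK3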
KCNQ1 inh: inhibitors of human KCNQ1 channel, primary screen, cell-based, thallium flux, high-throughput; CHO-K1 KCNQ1, FluxOR thallium flux fluorescence; active compounds read high; AID 2642, 2010; B-score at 10 µM; Potassium voltage-gated channel subfamily KQT member 1 (Homo sapiens), P51787; 310,000 compounds, 1.3% hits;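 active = compounds whose thallium flux B-score, printed positive for inhibition, exceeds three library SD while starting fluorescence stays within three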;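 also: channel opened by potassium depolarization with thallium stimulus after 20 min compound exposure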
hERG rescue: hERG rescue from dofetilide block, primary screen, cell-based, CHO-hERG, FluxOR thallium flux, dofetilide IC70 | 310,000 compounds, 0.51% hits | activation (rescue from dofetilide block), less the hit threshold, % at 10 µM | dofetilide IC70 present;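 active = activation above the mean of controls blocked by dofetilide plus 5 SD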;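 also: thallium influx through hERG after potassium depolarization seen as dye fluorescence rise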
KCNK9 inh: KCNK9 potassium channel inhibitors, primary screen, HEK293 cells, thallium flux | FluxOR thallium flux fluorescence; active compounds read low | Potassium channel subfamily K member 9 (Homo sapiens), Q9NPC2 | 310,000 compounds, 1.2% hits | B-score at 10 µM | AID 488922, 2010;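 active = ratio B-score over 3 SD below the library mean, with starting fluorescence within 5 SD of its mean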;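 also: negative B-score means less thallium flux so channel inhibition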
Active calls of the source: *; i = inactive; nt = no result shown. Compounds with a hit are over-represented: about 4.1% of the library has one in this group of screens.

SMILES	KCC2 mod	KCNQ1 act	KCNK3 inh	KCNQ1 inh	hERG rescue	KCNK9 inh
COc1ccc(S(=O)(=O)N2CCNCC2)cc1	nt	i	i	i	6.5*	i
Cc1cc(NC(=O)Nc2cccc(C(F)(F)F)c2)n(C)n1	-0.66	i	i	6*	-8	i
Cc1ccc(C(=O)CC(=O)c2ccc(C)cc2O)cc1	nt	i	i	i	11*	i
Cc1ccc(Cn2c(O)c(N=NC(=S)Nc3ccccc3F)c3cc(S(=O)(=O)N4CCOCC4)ccc32)cc1	6.7	i	i	i	5.7*	i
N[C@@H](Cc1cnc[nH]1)C(=O)Nc1ccc2ccccc2c1	nt	nt	i	nt	nt	nt
Cc1sc2nc(-c3ccccc3)[nH]c(=O)c2c1-c1ccccc1	-0.3	i	nt	i	-6	i
O=c1c2cc(F)ccc2[nH]c(=S)n1CCCN1CCOCC1	6.4*	i	i	i	-12	i
O=C1CN(c2ccccc2)C(=S)N1C(=O)c1ccc(Br)cc1	nt	i	i	i	-1	i
N#Cc1ccc(CNC(=O)N2CCOCC2)cc1	nt	i	i	i	-3	i
Nc1ccc(S(=O)(=O)Nc2nccc(/C=C/c3ccc([N+](=O)[O-])cc3)n2)cc1	nt	i	i	i	-5	i
O=C1CCSc2ccc(Cl)cc2N1Cc1ccc(Cl)cc1	nt	i	i	i	-11	-7.6*
ClCCn1cnc2c(SCc3ccccc3)ncnc21	nt	nt	i	nt	nt	nt
CC(=O)C1=NN(c2ccccc2)C(c2cccs2)N1c1ccccc1 (stereo not given)	-1.2	i	nt	8*	-9	-7.6*
CCOC(=O)COn1c(-c2cccc(Cl)c2)nc2ccc([N+](=O)[O-])cc21	0.054	i	i	6*	-12	i
CCOC(=O)c1c(NC(=O)COc2ccc3ccc(=O)oc3c2)sc(C(=O)N(C)C)c1C	nt	i	i	i	-4	i
O=c1oc(-c2ccccc2)nc2sc3c(c12)CCC3	0.013	i	i	i	-8	i
O=C(Nc1cccc(C(=O)N2CCCC2)c1)C1CC1	nt	nt	i	nt	nt	nt
CC(=O)OCCN(C)c1cc(SC(C)C)c2nonc2c1[N+](=O)[O-]	-0.041	i	i	i	7.4*	i
O=C(CCC(=O)N1CCN(c2ccccn2)CC1)c1ccc(Cl)s1	nt	nt	i	nt	nt	nt
O=C(c1ccccc1Cl)N1CCN(Cc2ccc3c(c2)OCO3)CC1	nt	i	i	i	-7	-7*
NS(=O)(=O)c1ccc(CNC(=O)c2cccnc2Cl)cc1	nt	i	i	i	-13	i
O=c1[nH]c(SCc2nc3ccccc3n2Cc2ccccc2)nc2ccccc12	0.44	i	i	i	-5	i
Cc1cccc(C)c1OC(=O)c1ccccc1	nt	nt	i	nt	nt	nt
CN(C(=O)COc1ccc(Cl)cc1)c1nnc(C23CC4CC(CC(C4)C2)C3)s1	0.89	nt	nt	nt	nt	nt
O=C(Nc1nnc(-c2ccco2)o1)c1ccc(Cl)s1	nt	i	i	i	-6	i
Cc1ccc(C(=O)C2(C)C3c4cc(Br)ccc4OC(=O)C32C(=O)c2ccco2)cc1 (stereo not given)	0.33	i	i	i	-7	-7.7*
CS(=O)(=O)N1CCc2cc(C(=O)Nc3ccc(Br)cc3)ccc21	nt	i	i	i	-8	i
COc1ccc(C(=O)NC(C)c2nnc(SCC(=O)Nc3nc4ccccc4s3)n2C)cc1 (stereo not given)	-4.6*	i	i	i	-8	i
CN1CCN(c2ccc(C(CC(N)=O)NC(=O)Cc3cccc4ccccc34)cc2[N+](=O)[O-])CC1 (stereo not given)	nt	i	i	i	-4	i
CCCN1Cc2cccc(C(=O)Nc3ccc(CC)cc3)c2C1=O	nt	i	i	i	-8	i
